Data as given in ChEMBL document CHEMBL3112513, “Synthesis, docking and pharmacological evaluation of novel indole based potential atypical antipsychotics” (2014).
The source made the active and inactive calls. No cut-off for these calls is given here.

Experiments:
Mus musculus [1] = test: Antipsychotic activity in albino lyka mouse assessed as reversal of apomorphine-induced stereotypy at 2.5 to 5 mg/kg, ip administered 10 mins prior to apomorphine challenge measured 10 to 30 mins post challenge; format: functional, organism-based
Summary of the method: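 Mice given test compound, vehicle or clozapine i.p., then apomorphine 2.5 mg/kg i.p. 10 min later. Each mouse placed in an inverted 500 ml beaker for 60 s at 10, 15, 20, 25 and 30 min after apomorphine. Scored 1 (rearing, sniffing, grooming) or 2 (licking, biting), reported as mean score. Same mice as mesh-climbing test. Three dose levels, chosen by initial titration.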

Mus musculus [2] = test: Antipsychotic activity in ip dosed albino lyka mouse assessed as reversal of apomorphine-induced mesh climbing response administered 10 mins prior to apomorphine challenge measured 10 to 30 mins post challenge; format: functional
Summary of the method: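 Test agent, saline or clozapine given ip; apomorphine 2.5 mg/kg ip 10 min later. Mice were placed in a mesh cage for 60 s at 10, 15, 20, 25 and 30 min post-apomorphine, with a naive baseline recorded first. Climbing scored 1 (one to three paws on mesh) or 2 (all four paws). Mean score per group.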

Mus musculus [3] = test: Antipsychotic activity in albino lyka mouse assessed as reversal of apomorphine-induced stereotypy at 5 to 10 mg/kg, ip administered 10 mins prior to apomorphine challenge measured 10 to 30 mins post challenge; format: functional, organism-based
Summary of the method: (§1)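 Mice (same animals as the climbing test) dosed ip with test agent, saline vehicle or clozapine; apomorphine 2.5 mg/kg given 10 min later. Each mouse was placed in an inverted 500 ml beaker for 60 s at 10, 15, 20, 25 and 30 min post-apomorphine. Scored 1 (rearing, sniffing, grooming) or 2 (licking, biting). Three doses per compound, chosen by initial titration.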

Mus musculus [4] = test: Antipsychotic activity in albino lyka mouse assessed as reversal of apomorphine-induced stereotypy at 2 to 7.5 mg/kg, ip administered 10 mins prior to apomorphine challenge measured 10 to 30 mins post challenge; format: functional, organism-based; summary of the method: as §1
Mus musculus [5] = test: Antipsychotic activity in albino lyka mouse assessed as reversal of apomorphine-induced stereotypy at 2.5 to 7.5 mg/kg, ip administered 10 mins prior to apomorphine challenge measured 10 to 30 mins post challenge; format: functional, organism-based; summary of the method: as §1

With `CN1CCN(C2=Nc3cc(Cl)ccc3Nc3ccccc32)CC1` [CLOZAPINE] the Activity (Mus musculus [1]) was “inactive” and the ED50 (Mus musculus [2]) was 3.07 mg/kg.

For `Clc1ccc(NCCCOc2ccccc2-c2cc3ccccc3[nH]2)cc1`, the Activity (Mus musculus [3]) was “inactive” and the ED50 (Mus musculus [2]) was 7.23 mg/kg.

With `Clc1ccccc1NCCCOc1ccc(-c2cc3ccccc3[nH]2)cc1` the Activity (Mus musculus [4]) was “inactive” and the ED50 (Mus musculus [2]) was 1.6 mg/kg.

For `Clc1ccccc1NCCCOc1ccccc1-c1cc2ccccc2[nH]1`, the Activity (Mus musculus [3]) was “inactive” and the ED50 (Mus musculus [2]) was 6.23 mg/kg.

With `Clc1ccc(NCCCOc2ccc(-c3cc4ccccc4[nH]3)cc2)cc1` the Activity (Mus musculus [4]) was “inactive” and the ED50 (Mus musculus [2]) was 1.8 mg/kg.

In the case of `COc1ccc(NCCCOc2ccc(-c3cc4ccccc4[nH]3)cc2)cc1`, the Activity (Mus musculus [5]) is reported as “Active” and the ED50 (Mus musculus [2]) is reported as 1.9 mg/kg.

`COc1ccccc1NCCCOc1ccc(-c2cc3ccccc3[nH]2)cc1` was tested, and the Activity (Mus musculus [5]) was “Active” and the ED50 (Mus musculus [2]) was 1.7 mg/kg.
